In ChEMBL document CHEMBL3425429:
The source made the active and inactive calls. The calls are words filed in the database; no cut-off is given here.

How the values were obtained:
[1] = molecular target: Serine/threonine-protein kinase TBK1 (Homo sapiens, UniProt Q9UHD2); assay: Inhibition of human TBK1
Summary of the method: (§1)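 Recombinant human protein kinases screened through the Eurofins KinaseProfiler service. IC50 values are means of two independent experiments.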

MDA-MB-231 [2] = assay: Antiproliferative activity against human MDA-MB-231 cells assessed as inhibition of colony formation at >0.01 uM after 12 days by crystal violet staining-based assay; type: functional, cell-based
Summary of the method: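 MDA-MB-231 cells plated at 5000 per well and treated the next day with vehicle or compound, medium refreshed every 4 days; after 12 days, colonies fixed in methanol, crystal violet stained and photographed.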

MDA-MB-231 [3] = assay: Inhibition of ERK phosphorylation in human MDA-MB-231 cells at 0.001 to 1 uM after 20 hrs by Western blot analysis; type: cell-based
Summary of the method: (§2)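 MDA-MB-231 cells exposed to a concentration series for 20 h at 37 °C, then washed in ice-cold saline and lysed in RIPA buffer with protease cocktail. Lysates were cleared at 12 000 rpm for 10 min at 4 °C and protein measured by Bradford. Equal protein was run on SDS-PAGE, transferred to PVDF and immunoblotted for phospho-proteins.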

[4] = molecular target: Protein kinase C alpha type (Homo sapiens, UniProt P17252); assay: Inhibition of human PKCalpha; summary of the method: as §1
[5] = molecular target: NUAK family SNF1-like kinase 1 (Homo sapiens, UniProt O60285); assay: Inhibition of human Ark5; summary of the method: as §1
[6] = Cytotoxicity against human MDA-MB-436 cells assessed as cell viability after 72 hrs by MTT assay; type: functional, cell-based; details: MDA-MB-436, 72 h
[7] = molecular target: Serine/threonine-protein kinase Chk1 (Homo sapiens, UniProt O14757); assay: Inhibition of human CHK1; summary of the method: as §1
[8] = molecular target: RAC-beta serine/threonine-protein kinase (Homo sapiens, UniProt P31751); assay: Inhibition of human PKBbeta; summary of the method: as §1
Bcr/Abl fusion protein = Bcr/Abl fusion protein (Homo sapiens, UniProt P00519); assay: Inhibition of human BCR/ABL; type: protein assay
Summary of the method: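 Recombinant human BCR-ABL kinase, tested as part of a selected kinase panel through a commercial kinase-profiling service. IC50 is the mean of two independent experiments.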

MDA-MB-231 [9] = assay: Antitumor activity against human MDA-MB-231 cells xenografted in SCID mouse assessed as reduction in number of proliferating cells in tumor at 30 mg/kg/day, po administered for 18 days measured post last dose by Ki67 staining-based assay; type: functional, organism-based
Summary of the method: (§3)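 SCID mice carrying subcutaneous MDA-MB-231 xenografts received oral dosing once daily for 18 days (vehicle 25% PEG400 plus 5% DMSO in sterile water); at the end, tumors formalin-fixed and paraffin-embedded, 4–8 μm sections immunostained (Ki67, phospho-proteins) or TUNEL/AP-Red labelled, and compared with control.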

[10] = molecular target: Mitogen-activated protein kinase 8 (Homo sapiens, UniProt P45983); assay: Inhibition of human JNK1alpha1; summary of the method: as §1
[11] = Tmax in Sprague-Dawley rat at 10 mg/kg, po by LC/MS analysis; type: ADME, organism-based; set-up: dose 10 mg/kg, route oral; details: in vivo
Summary of the method: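 Male Sprague-Dawley rats fitted with jugular vein catheters and fasted overnight, then given a single 10 mg/kg oral gavage dose; n=5. Serial blood samples were spun at once to plasma and analysed by LC-MS/MS. Noncompartmental parameters were fitted.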

MDA-MB-231 [12] = assay: Antitumor activity against human MDA-MB-231 cells xenografted in SCID mouse assessed as increase in number of apoptotic cells in tumor at 30 mg/kg/day, po administered for 18 days measured post last dose by TUNEL assay; type: functional, organism-based; summary of the method: as §3
MDA-MB-231 [13] = assay: Induction of apoptosis in human MDA-MB-231 cells assessed as late apoptotic cells at 0.1 uM after 24 hrs by annexin V-FITC/propidium iodide staining-based flow cytometric analysis (reference value: 2.67%); type: functional
MDA-MB-231 [14] = assay: Induction of apoptosis in human MDA-MB-231 cells assessed as late apoptotic cells at 0.1 uM after 48 hrs by annexin V-FITC/propidium iodide staining-based flow cytometric analysis (reference value: 4.25%); type: functional
BT-474 = assay: Cytotoxicity against human BT474 cells assessed as cell viability after 72 hrs by MTT assay; type: functional, cell-based; details: BT-474, 72 h
[15] = molecular target: Dual specificity mitogen-activated protein kinase kinase 1 (Homo sapiens, UniProt Q02750); assay: Inhibition of human MEK1; summary of the method: as §1
MDA-MB-231 [16] = assay: Inhibition of MEK phosphorylation in human MDA-MB-231 cells at 0.001 to 1 uM after 20 hrs by Western blot analysis; type: cell-based; summary of the method: as §2
[17] = molecular target: Mitogen-activated protein kinase 1 (Homo sapiens, UniProt P28482); assay: Inhibition of human MAPK1; summary of the method: as §1
Mus musculus [18] = assay: In vivo inhibition of MEK phosphorylation in tumor of SCID mouse xenografted with human MDA-MB-231 cells at 30 mg/kg/day, po administered for 18 days measured post last dose by immunohistochemical analysis relative to vehicle-treated control; type: functional, organism-based; summary of the method: as §3
[19] = molecular target: Serine/threonine-protein kinase pim-1 (Homo sapiens, UniProt P11309); assay: Inhibition of human Pim1; summary of the method: as §1
Mus musculus [20] = assay: In vivo inhibition of Src phosphorylation in tumor of SCID mouse xenografted with human MDA-MB-231 cells at 30 mg/kg/day, po administered for 18 days measured post last dose by immunohistochemical analysis relative to vehicle-treated control; type: functional, organism-based; summary of the method: as §3
MDA-MB-231 [21] = assay: Antitumor activity against human MDA-MB-231 cells xenografted in mouse assessed as tumor growth inhibition at 40 mg/kg/day, po; type: functional, organism-based
Summary of the method: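 Oral daily dosing at 40 mg kg−1 d−1 began once MDA-MB-231 xenografts reached about 200 mm3; three mice per group; tumor volume tracked.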

MDA-MB-231 [22] = assay: Induction of apoptosis in human MDA-MB-231 cells after 24 to 48 hrs by annexin V-FITC/propidium iodide staining-based flow cytometric analysis; type: functional, cell-based
Mus musculus [23] = assay: In vivo inhibition of ERK phosphorylation in tumor of SCID mouse xenografted with human MDA-MB-231 cells at 30 mg/kg/day, po administered for 18 days measured post last dose by immunohistochemical analysis relative to vehicle-treated control; type: functional, organism-based; summary of the method: as §3
Focal adhesion kinase 1 = Focal adhesion kinase 1 (Homo sapiens, UniProt Q05397); assay: Inhibition of human FAK; summary of the method: as §1
MDA-MB-231 [24] = assay: Induction of apoptosis in human MDA-MB-231 cells assessed as late apoptotic cells at 0.3 uM after 24 hrs by annexin V-FITC/propidium iodide staining-based flow cytometric analysis (reference value: 2.67%); type: functional
Rattus norvegicus = assay: AUC (0 to infinity) in Sprague-Dawley rat at 10 mg/kg, po by LC/MS analysis; type: ADME, organism-based, Plasma; set-up: time infinity, dose 10 mg/kg, route oral; details: in vivo
Summary of the method: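 Single oral gavage dose in male Sprague-Dawley rats fasted overnight; serial blood drawn via surgically placed jugular vein catheters at set times, plasma separated at once and measured by HPLC-MS/MS; noncompartmental parameters fitted; n=5.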

MDA-MB-231 [25] = assay: Induction of apoptosis in human MDA-MB-231 cells assessed as early apoptotic cells at 0.3 uM after 48 hrs by annexin V-FITC/propidium iodide staining-based flow cytometric analysis (reference value: […]); type: functional
[26] = molecular target: RAC-alpha serine/threonine-protein kinase (Homo sapiens, UniProt P31749); assay: Inhibition of human PKBalpha; summary of the method: as §1
[27] = molecular target: Serine/threonine-protein kinase PAK 1 (Homo sapiens, UniProt Q13153); assay: Inhibition of human PAK1; summary of the method: as §1
MDA-MB-435 = assay: Cytotoxicity against human MDA-MB-435 cells assessed as cell viability after 72 hrs by MTT assay; type: functional, cell-based; details: MDA-MB-435, 72 h

Sequence of Serine/threonine-protein kinase TBK1 (Q9UHD2 whole entry): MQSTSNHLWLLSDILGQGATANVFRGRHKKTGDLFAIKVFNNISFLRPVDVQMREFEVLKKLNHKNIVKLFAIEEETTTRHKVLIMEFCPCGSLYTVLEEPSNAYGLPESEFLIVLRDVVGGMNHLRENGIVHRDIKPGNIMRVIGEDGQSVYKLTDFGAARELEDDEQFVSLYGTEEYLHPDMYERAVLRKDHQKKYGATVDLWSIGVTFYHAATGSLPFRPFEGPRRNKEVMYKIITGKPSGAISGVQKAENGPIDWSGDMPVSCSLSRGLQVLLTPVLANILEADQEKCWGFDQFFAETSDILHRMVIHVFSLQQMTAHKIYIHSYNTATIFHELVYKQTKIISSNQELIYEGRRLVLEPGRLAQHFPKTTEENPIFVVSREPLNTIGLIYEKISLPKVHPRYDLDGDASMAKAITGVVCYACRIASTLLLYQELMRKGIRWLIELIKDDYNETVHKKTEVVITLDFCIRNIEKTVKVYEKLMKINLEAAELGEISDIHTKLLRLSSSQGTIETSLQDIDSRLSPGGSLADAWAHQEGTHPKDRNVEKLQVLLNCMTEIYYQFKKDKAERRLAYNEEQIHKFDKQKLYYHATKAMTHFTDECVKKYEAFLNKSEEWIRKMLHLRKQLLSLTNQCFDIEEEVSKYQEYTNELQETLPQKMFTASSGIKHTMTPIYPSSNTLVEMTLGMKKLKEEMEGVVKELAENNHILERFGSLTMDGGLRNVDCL
Sequence of Focal adhesion kinase 1 (Q05397 whole entry): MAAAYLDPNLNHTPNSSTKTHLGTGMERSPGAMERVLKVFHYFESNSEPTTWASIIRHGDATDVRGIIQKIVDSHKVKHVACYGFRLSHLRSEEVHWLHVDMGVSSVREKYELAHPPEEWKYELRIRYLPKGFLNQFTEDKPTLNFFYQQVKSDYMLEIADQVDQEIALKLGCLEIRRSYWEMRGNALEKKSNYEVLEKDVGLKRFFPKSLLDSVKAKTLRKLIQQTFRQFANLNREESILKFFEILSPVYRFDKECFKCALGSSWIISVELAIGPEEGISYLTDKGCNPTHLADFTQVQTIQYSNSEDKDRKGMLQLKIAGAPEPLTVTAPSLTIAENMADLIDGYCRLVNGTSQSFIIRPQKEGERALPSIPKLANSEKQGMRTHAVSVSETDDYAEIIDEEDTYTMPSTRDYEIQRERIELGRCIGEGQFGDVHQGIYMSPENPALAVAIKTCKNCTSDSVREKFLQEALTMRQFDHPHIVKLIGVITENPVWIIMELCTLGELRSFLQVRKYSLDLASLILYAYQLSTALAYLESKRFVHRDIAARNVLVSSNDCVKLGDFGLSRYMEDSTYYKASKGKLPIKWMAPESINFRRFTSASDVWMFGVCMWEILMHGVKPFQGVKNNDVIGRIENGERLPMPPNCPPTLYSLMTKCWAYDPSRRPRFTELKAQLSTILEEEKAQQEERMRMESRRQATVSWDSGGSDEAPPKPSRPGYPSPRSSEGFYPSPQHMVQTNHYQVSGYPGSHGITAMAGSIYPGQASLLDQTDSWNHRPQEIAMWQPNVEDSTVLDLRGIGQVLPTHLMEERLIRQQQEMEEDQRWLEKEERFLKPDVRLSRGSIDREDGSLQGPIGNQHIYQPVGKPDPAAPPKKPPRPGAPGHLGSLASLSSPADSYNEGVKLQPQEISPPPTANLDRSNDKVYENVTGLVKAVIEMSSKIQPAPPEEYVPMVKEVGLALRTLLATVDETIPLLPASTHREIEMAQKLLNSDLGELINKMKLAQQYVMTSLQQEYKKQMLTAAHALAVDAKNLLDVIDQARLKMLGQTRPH
Sequence of Mitogen-activated protein kinase 8 (P45983 whole entry, looked up): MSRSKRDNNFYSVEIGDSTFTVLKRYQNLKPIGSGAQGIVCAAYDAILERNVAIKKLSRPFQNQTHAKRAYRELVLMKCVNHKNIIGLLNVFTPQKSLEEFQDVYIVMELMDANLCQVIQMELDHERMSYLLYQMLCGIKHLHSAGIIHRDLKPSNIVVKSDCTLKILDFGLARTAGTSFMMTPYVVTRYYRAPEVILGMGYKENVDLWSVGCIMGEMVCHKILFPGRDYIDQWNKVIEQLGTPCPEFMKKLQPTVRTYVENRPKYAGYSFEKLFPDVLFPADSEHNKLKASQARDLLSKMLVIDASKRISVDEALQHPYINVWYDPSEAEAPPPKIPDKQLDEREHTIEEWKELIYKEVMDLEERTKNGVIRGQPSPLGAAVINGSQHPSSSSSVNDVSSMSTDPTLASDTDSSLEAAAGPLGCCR
Sequence of Serine/threonine-protein kinase pim-1 (P11309 whole entry): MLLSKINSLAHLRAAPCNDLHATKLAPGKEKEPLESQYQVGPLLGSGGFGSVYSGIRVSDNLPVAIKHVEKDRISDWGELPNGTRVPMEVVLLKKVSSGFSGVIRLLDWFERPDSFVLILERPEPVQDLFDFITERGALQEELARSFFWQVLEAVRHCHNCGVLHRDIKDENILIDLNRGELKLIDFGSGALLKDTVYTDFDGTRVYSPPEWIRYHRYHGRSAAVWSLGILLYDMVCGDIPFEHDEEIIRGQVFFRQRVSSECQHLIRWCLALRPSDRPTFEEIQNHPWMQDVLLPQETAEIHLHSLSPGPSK
Sequence of Serine/threonine-protein kinase PAK 1 (Q13153 whole entry): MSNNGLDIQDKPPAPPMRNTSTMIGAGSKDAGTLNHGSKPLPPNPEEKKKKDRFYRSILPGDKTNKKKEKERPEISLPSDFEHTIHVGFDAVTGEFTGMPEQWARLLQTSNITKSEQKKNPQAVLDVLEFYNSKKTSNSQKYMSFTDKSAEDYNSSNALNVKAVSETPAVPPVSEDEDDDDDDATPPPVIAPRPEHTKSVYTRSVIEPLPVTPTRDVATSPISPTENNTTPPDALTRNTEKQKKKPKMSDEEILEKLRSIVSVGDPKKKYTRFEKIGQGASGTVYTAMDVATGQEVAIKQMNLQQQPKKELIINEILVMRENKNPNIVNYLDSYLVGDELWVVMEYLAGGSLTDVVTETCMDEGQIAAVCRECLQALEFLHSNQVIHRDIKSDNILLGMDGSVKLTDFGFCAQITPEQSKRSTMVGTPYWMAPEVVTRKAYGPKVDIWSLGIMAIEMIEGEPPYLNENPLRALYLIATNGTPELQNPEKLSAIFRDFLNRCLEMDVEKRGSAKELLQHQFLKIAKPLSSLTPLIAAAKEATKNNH
Sequence of NUAK family SNF1-like kinase 1 (O60285 whole entry): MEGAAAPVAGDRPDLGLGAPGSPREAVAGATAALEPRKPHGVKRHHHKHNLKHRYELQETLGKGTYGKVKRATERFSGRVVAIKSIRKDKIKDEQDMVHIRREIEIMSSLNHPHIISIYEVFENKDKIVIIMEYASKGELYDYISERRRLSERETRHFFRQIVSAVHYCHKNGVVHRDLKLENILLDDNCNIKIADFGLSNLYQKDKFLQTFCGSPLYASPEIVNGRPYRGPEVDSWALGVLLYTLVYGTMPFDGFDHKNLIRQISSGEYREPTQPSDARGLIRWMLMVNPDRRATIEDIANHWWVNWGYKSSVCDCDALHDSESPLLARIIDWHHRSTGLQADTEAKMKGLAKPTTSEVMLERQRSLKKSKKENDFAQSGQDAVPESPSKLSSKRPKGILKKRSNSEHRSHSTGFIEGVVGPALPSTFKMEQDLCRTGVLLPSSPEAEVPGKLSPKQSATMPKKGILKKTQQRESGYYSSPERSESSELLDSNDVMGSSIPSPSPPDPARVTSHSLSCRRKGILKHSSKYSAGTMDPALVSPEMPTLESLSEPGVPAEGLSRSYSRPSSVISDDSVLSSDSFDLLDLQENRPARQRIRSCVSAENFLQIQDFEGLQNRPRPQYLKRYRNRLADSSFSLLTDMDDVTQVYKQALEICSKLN
Sequence of RAC-beta serine/threonine-protein kinase (P31751 whole entry, the tested form may be a part): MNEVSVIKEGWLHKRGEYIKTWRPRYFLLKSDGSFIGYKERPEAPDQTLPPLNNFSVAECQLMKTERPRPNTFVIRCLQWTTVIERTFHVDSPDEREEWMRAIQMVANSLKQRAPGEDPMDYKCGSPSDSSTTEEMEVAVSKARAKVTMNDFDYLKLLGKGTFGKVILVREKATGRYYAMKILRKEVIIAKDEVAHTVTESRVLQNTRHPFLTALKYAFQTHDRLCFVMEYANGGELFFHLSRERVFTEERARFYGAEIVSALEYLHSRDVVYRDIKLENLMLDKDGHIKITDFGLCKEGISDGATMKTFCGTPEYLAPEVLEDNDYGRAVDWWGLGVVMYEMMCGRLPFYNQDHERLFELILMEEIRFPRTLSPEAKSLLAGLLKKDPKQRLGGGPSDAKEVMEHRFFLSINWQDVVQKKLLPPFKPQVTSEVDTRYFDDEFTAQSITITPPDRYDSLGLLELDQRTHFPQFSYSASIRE

- IC50 [1]: > 10 µM
- IC50 [4]: > 10 µM
- IC50 [5]: > 10 µM
- IC50 [7]: > 10 µM
- IC50 [8]: > 10 µM
- IC50 (Bcr/Abl fusion protein): 0.001 µM
- IC50 [10]: > 10 µM
- Tmax [11]: 12 h
- IC50 [15]: > 10 µM
- IC50 [17]: > 10 µM
- IC50 [19]: > 10 µM
- IC50 (Focal adhesion kinase 1): > 10 µM
- AUC (Rattus norvegicus): 4772.5 µg/L/h
- IC50 [26]: > 10 µM
- IC50 [27]: > 10 µM
SMILES: CCn1nc(C#Cc2cc(C(=O)Nc3ccc(CN4CCN(C)CC4)c(C(F)(F)F)c3)ccc2C)c2c(N)ncnc21
- inhibition (MDA-MB-231 [2]): Active
- inhibition (MDA-MB-231 [3]): Active
- IC50 [6]: 0.316 µM
- Activity (MDA-MB-231 [9]): Active
- Activity (MDA-MB-231 [12]): Active
- Activity (MDA-MB-231 [13]): 10.4%
- Activity (MDA-MB-231 [14]): 15.9%
- IC50 (BT-474): > 10 µM
- inhibition (MDA-MB-231 [16]): Active
- inhibition (Mus musculus [18]): Active
- inhibition (Mus musculus [20]): Active
- TGI (MDA-MB-231 [21]): Active
- Activity (MDA-MB-231 [22]): Dose-dependent effect
- inhibition (Mus musculus [23]): Active
- Activity (MDA-MB-231 [24]): 15.5%
- Activity (MDA-MB-231 [25]): 24.1%
- IC50 (MDA-MB-435): 0.005 µM
